ChEMBL document CHEMBL1154098, “Synthesis, characterization and in vitro antimicrobial activity of novel 2-thioxo-4-thiazolidinones and 4,4'-bis(2-thioxo-4-thiazolidinone-3-yl)diphenylsulfones” (2009)

How the values were obtained:
Penicillium chrysogenum [1] = assay: Antifungal activity against Penicillium chrysogenum Thom AUCC 530 at 1 mg/mL after 48 hrs by agar diffusion assay; type: functional; settings: Thom AUCC 530, 48 h, read-out: DIZ
How it was run: (§1)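 Fungi were grown on Czapek's–Dox agar and assayed by agar diffusion. Test solution was 1 mg mL-1 in DMF, with DMF as negative control. After 48 h incubation, the inhibition zone diameter was measured in mm.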

Serratia marcescens [2] = assay: Antibacterial activity against Serratia marcescens IMRU 70 at 1 mg/mL […] by agar diffusion assay; type: functional; settings: read-out: DIZ
Bacillus cereus [3] = assay: Antibacterial activity against Bacillus cereus ATCC 14579 at 1 mg/mL […] by agar diffusion assay; type: functional; settings: read-out: DIZ
Aspergillus ochraceus [4] = assay: Antifungal activity against Aspergillus ochraceus Wilhelm AUCC 230 at 1 mg/mL after 48 hrs by agar diffusion assay; type: functional; settings: Wilhelm AUCC 230, 48 h, read-out: DIZ; how it was run: as §1
Proteus mirabilis [5] = assay: Antibacterial activity against Proteus mirabilis NCT 289 at 1 mg/mL […] by agar diffusion assay; type: functional; settings: read-out: DIZ
Staphylococcus aureus [6] = assay: Antibacterial activity against Staphylococcus aureus NCTC 7447 at 1 mg/mL […] by agar diffusion assay; type: functional; settings: read-out: DIZ
Penicillium chrysogenum [7] = assay: Antifungal activity against Penicillium chrysogenum Thom AUCC 530 after 48 hrs by agar diffusion assay; type: functional; settings: Thom AUCC 530, 48 h
Bacillus cereus [8] = assay: Antibacterial activity against Bacillus cereus ATCC 14579 after 24 hrs by agar diffusion assay; type: functional; settings: ATCC 14579, 24 h
Staphylococcus aureus [9] = assay: Antibacterial activity against Staphylococcus aureus NCTC 7447 at 25 ug/mL […] by agar diffusion assay; type: functional; settings: read-out: DIZ
Serratia marcescens [10] = assay: Antibacterial activity against Serratia marcescens IMRU 70 at 25 ug/mL […] by agar diffusion assay; type: functional; settings: read-out: DIZ
Aspergillus ochraceus [11] = assay: Antifungal activity against Aspergillus ochraceus Wilhelm AUCC 230 at 25 ug/mL after 24 hrs by agar diffusion assay; type: functional; settings: Wilhelm AUCC 230, 24 h, read-out: DIZ
Proteus mirabilis [12] = assay: Antibacterial activity against Proteus mirabilis NCT 289 at 25 ug/mL […] by agar diffusion assay; type: functional; settings: read-out: DIZ
Bacillus cereus [13] = assay: Antibacterial activity against Bacillus cereus ATCC 14579 at 25 ug/mL […] by agar diffusion assay; type: functional; settings: read-out: DIZ
Penicillium chrysogenum [14] = assay: Antifungal activity against Penicillium chrysogenum Thom AUCC 530 at 25 ug/mL after 24 hrs by agar diffusion assay; type: functional; settings: Thom AUCC 530, 24 h, read-out: DIZ
Aspergillus ochraceus [15] = assay: Antifungal activity against Aspergillus ochraceus Wilhelm AUCC 230 at 30 ug/mL after 48 hrs by agar diffusion assay; type: functional, organism-based
Penicillium chrysogenum [16] = assay: Antifungal activity against Penicillium chrysogenum Thom AUCC 530 at 30 ug/mL after 48 hrs by agar diffusion assay; type: functional, organism-based
How it was run: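 Agar-diffusion assay on Czapek's–Dox agar inoculated with the fungal culture. Test solutions were 1 mg mL-1 in DMF, with DMF as the negative control and Mycostatine (30 µg mL-1) as the reference drug. Plates were incubated for 48 h, and the inhibition zone diameter was measured in mm.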

Molecule	zone of inhibition at 1000 µg/mL (Penicillium chrysogenum [1]) [mm]	zone of inhibition at 1000 µg/mL (Serratia marcescens [2]) [mm]	zone of inhibition at 1000 µg/mL (Bacillus cereus [3]) [mm]	zone of inhibition at 1000 µg/mL (Aspergillus ochraceus [4]) [mm]	zone of inhibition at 1000 µg/mL (Proteus mirabilis [5]) [mm]	zone of inhibition at 1000 µg/mL (Staphylococcus aureus [6]) [mm]	MIC (Penicillium chrysogenum [7]) [µg/mL]	MIC (Bacillus cereus [8]) [µg/mL]	zone of inhibition at 25 µg/mL (Staphylococcus aureus [9]) [mm]	zone of inhibition at 25 µg/mL (Serratia marcescens [10]) [mm]	zone of inhibition at 25 µg/mL (Aspergillus ochraceus [11]) [mm]	zone of inhibition at 25 µg/mL (Proteus mirabilis [12]) [mm]	zone of inhibition at 25 µg/mL (Bacillus cereus [13]) [mm]	zone of inhibition at 25 µg/mL (Penicillium chrysogenum [14]) [mm]	inhibition zone (IZ) (Aspergillus ochraceus [15]) [mm]	inhibition zone (IZ) (Penicillium chrysogenum [16]) [mm]
COc1ccc(/C=C2\SC(=S)N(c3ccc(S(=O)(=O)c4ccc(N5C(=O)/C(=C/c6ccc(OC)cc6)SC5=S)cc4)cc3)C2=O)cc1	11	13	16	11	25	17	–	–	–	–	–	–	–	–	–	–
CCO/C=C1/SC(=S)N(c2ccc(S(N)(=O)=O)cc2)C1=O	18	23	12	12	23	25	–	–	–	–	–	–	–	–	–	–
NS(=O)(=O)c1ccc(N2C(=O)CSC2=S)cc1	16	20	13	18	24	28	–	–	–	–	–	–	–	–	–	–
COc1ccc(/C=C2/SC(=S)N(c3ccc(S(N)(=O)=O)cc3)C2=O)cc1	17	15	10	19	19	27	–	–	–	–	–	–	–	–	–	–
O=C1CSC(=S)N1c1ccc(S(=O)(=O)Nc2ncccn2)cc1	35	22	16	15	19	18	< 50	–	–	–	–	–	–	–	–	–
CN(C)/C=N/S(=O)(=O)c1ccc(N2C(=O)/C(=C\N(C)C)SC2=S)cc1	16	12	15	16	20	16	–	–	–	–	–	–	–	–	–	–
N#CC(C#N)=C1SC(=S)N(c2ccc(S(N)(=O)=O)cc2)C1=O	14	24	32	14	18	15	–	< 50	–	–	–	–	–	–	–	–
Cc1ccc(/C=C2/SC(=S)N(c3ccc(S(N)(=O)=O)cc3)C2=O)cc1	10	18	34	14	17	14	–	< 50	–	–	–	–	–	–	–	–
NS(=O)(=O)c1ccc(N2C(=O)/C(=C\c3ccc(/C=C4/SC(=S)N(c5ccc(S(N)(=O)=O)cc5)C4=O)cc3)SC2=S)cc1	15	19	33	16	22	13	–	< 50	–	–	–	–	–	–	–	–
O=C1CSC(=S)N1c1ccc(S(=O)(=O)c2ccc(N3C(=O)CSC3=S)cc2)cc1	12	10	13	26	24	15	–	–	–	–	–	–	–	–	–	–
CC1(C)S[C@@H]2[C@H](NC(=O)[C@H](N)c3ccccc3)C(=O)N2[C@H]1C(=O)O [AMPICILLIN]	–	–	–	–	–	–	–	–	40	40	10	40	43	16	–	–
NYSTATIN	–	–	–	–	–	–	–	–	–	–	–	–	–	–	40	43
